Assay results: ChEMBL document CHEMBL4393722, “Development of the "hidden" multifunctional agents for Alzheimer's disease” (Eur J Med Chem, 2019)
Active and inactive are the calls of the source. No cut-off for these calls is given here.

Tests used:
[1] = molecular target: Amyloid-beta precursor protein (Homo sapiens) (UniProt P05067); test: Inhibition of HFIP-pretreated amyloid beta (1 to 42) (unknown origin) self-aggregation at 20 uM after 72 hrs by uranyl acetate staining based transmission electron microscopy
In short: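 Aβ1-42 was incubated alone or with compound for 72 h at 37 °C. Fibril formation was then examined by transmission electron microscopy, with curcumin as positive control.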

Danio rerio [2] = organism: Danio rerio; test: Cognition enhancement in aluminium chloride-induced Alzheimer's disease zebra fish model assessed as Response efficiency at 250 uM treated from 3 dpf to 5 dpf relative to control; format: functional
In short: (§1)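 Zebrafish larvae were exposed to 150 µM AlCl₃ from 3 to 5 dpf, with the test drug co-administered over the same 3–5 dpf window. There were 30 fish per group. Dyskinesia recovery rate (DRR) and response efficiency (RE) were both calculated from the average swimming speed of drug-treated fish, with p values reported.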

Danio rerio [3] = organism: Danio rerio; test: Cognition enhancement in aluminium chloride-induced Alzheimer's disease zebra fish model assessed as Dyskinesia recovery rate at 250 uM treated from 3 dpf to 5 dpf relative to control; format: functional; in short: as §1
Danio rerio [4] = organism: Danio rerio; test: Cognition enhancement in aluminium chloride-induced Alzheimer's disease zebra fish model assessed as Dyskinesia recovery rate at 10 uM treated from 3 dpf to 5 dpf relative to control; format: functional; in short: as §1
Danio rerio [5] = organism: Danio rerio; test: Cognition enhancement in aluminium chloride-induced Alzheimer's disease zebra fish model assessed as Response efficiency at 10 uM treated from 3 dpf to 5 dpf relative to control; format: functional; in short: as §1
Mus musculus [6] = test: Cognition enhancement in aluminium trichloride-induced amnesia mouse model assessed as total swimming time at 2 mg/kg administered via gastric gavage for 30 days by SMG-2 programmable water maze test; format: functional, organism-based
Danio rerio [7] = organism: Danio rerio; test: Cognition enhancement in aluminium chloride-induced Alzheimer's disease zebra fish model assessed as Response efficiency at 50 uM treated from 3 dpf to 5 dpf relative to control; format: functional; in short: as §1
Mus musculus [8] = test: Cognition enhancement in aluminium trichloride-induced amnesia mouse model assessed as error times at 2 mg/kg administered via gastric gavage for 30 days by SMG-2 programmable water maze test; format: functional, organism-based
Danio rerio [9] = organism: Danio rerio; test: Cognition enhancement in aluminium chloride-induced Alzheimer's disease zebra fish model assessed as Dyskinesia recovery rate at 50 uM treated from 3 dpf to 5 dpf relative to control; format: functional; in short: as §1
[10] = Metal chelating activity assessed as compound-Cu2+ complex formation by measuring decrease in absorption with spectral shift to red end at 25 uM incubated for 5 mins in presence of 25 uM CuCl2 by UV-visible spectrophotometry
[11] = Metal chelating activity assessed as compound-Fe2+ complex formation at 25 uM incubated for 5 mins in presence of 25 uM FeSO4 by UV-visible spectrophotometry
[12] = Metal chelating activity assessed as compound-Zn2+ complex formation at 25 uM incubated for 5 mins in presence of 25 uM ZnCl2 by UV-visible spectrophotometry
Mus musculus [13] = organism: Mus musculus; test: Cognition enhancement in scopolamine-induced amnesia mouse model by Morris water maze test; format: functional, organism-based

Sequence of Amyloid-beta precursor protein (Homo sapiens) (P05067 whole entry): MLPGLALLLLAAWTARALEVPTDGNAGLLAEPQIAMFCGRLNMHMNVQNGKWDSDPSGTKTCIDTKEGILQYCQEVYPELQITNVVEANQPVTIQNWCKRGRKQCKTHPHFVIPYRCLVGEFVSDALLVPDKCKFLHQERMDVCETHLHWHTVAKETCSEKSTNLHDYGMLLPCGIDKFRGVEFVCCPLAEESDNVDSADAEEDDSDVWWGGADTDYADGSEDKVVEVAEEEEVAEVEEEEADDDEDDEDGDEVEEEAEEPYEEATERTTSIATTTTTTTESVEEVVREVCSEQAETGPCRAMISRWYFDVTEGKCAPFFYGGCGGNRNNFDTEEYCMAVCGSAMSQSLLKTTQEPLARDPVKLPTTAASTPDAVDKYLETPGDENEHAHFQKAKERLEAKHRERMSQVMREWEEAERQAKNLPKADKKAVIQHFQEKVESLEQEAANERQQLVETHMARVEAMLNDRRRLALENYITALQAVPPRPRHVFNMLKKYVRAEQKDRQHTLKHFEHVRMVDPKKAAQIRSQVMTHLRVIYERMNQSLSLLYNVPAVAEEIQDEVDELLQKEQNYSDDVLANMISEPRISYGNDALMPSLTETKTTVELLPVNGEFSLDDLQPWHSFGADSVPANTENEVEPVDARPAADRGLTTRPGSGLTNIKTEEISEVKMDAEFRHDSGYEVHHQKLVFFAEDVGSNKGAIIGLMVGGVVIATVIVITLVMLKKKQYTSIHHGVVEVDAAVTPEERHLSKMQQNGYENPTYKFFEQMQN

COc1cc(/C=C/C(=O)CC(=O)/C=C/c2ccc(O)c(OC)c2)ccc1O
inhibition [1]: Active

CCN(C)C(=O)Oc1cccc([C@H](C)N(C)C)c1 [RIVASTIGMINE]
Activity (Danio rerio [2]): 175.1% | Activity (Danio rerio [3]): 58.6% | Activity (Danio rerio [4]): 53.4% | Activity (Danio rerio [5]): 126.3% | Activity (Mus musculus [6]): inactive | Activity (Danio rerio [7]): 86.6% | Activity (Mus musculus [8]): inactive | Activity (Danio rerio [9]): 64%

Oc1c(I)cc(Cl)c2cccnc12
Activity [10]: Active | Activity [11]: Active | Activity [12]: Active | Activity (Mus musculus [13]): inactive
